Converted amounts (≈) assume the structure as drawn.
Key:
Staphylococcus [1] = assay: Antimicrobial activity against methicillin-resistant coagulase-negative Staphylococcus by agar dilution method; format: functional
Method in brief: (§1)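 Agar dilution per CLSI on Mueller-Hinton agar, test agents at 0.12 to 8 µg/ml; test compounds dissolved in 20% water in DMSO, linezolid in 40% water in ethanol, vancomycin in water. Clinical isolates inoculated at final 10^7 CFU/ml, incubated 35 °C for 18 h. MIC = lowest concentration completely inhibiting growth; reported as range across isolates.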

Moraxella catarrhalis = assay: Antimicrobial activity against Moraxella catarrhalis; format: functional
Staphylococcus aureus [2] = assay: Antimicrobial activity against Staphylococcus aureus ATCC 25923 by agar dilution method
Staphylococcus aureus [3] = assay: Antimicrobial activity against Staphylococcus aureus ATCC 25922 in presence of 50% human plasma […]; format: functional; details: ATCC 25923, Plasma, in the assay text read “ATCC 25923” for “ATCC 25922”
Method in brief: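 S. aureus ATCC 25923 tested in Mueller–Hinton broth supplemented with 50% human plasma. Test compounds dissolved in 20% water in DMSO. Inoculum 10⁷ CFU/ml, incubated 35 °C for 18 h. MIC was the lowest concentration completely inhibiting growth.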

Staphylococcus aureus [4] = assay: Antimicrobial activity against methicillin-susceptible Staphylococcus aureus by agar dilution method; format: functional; method in brief: as §1
Streptococcus pneumoniae = assay: Antimicrobial activity against Streptococcus pneumoniae by agar dilution method; format: functional
Method in brief: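 Agar dilution per CLSI on Mueller–Hinton agar holding drug dilutions from 0.12 to 8 µg/ml. Staphylococci and enterococci tested on plain MH agar, S. pneumoniae on MH agar with 5% sheep blood. Test compounds dissolved in 20% water in DMSO. Inoculum 10⁷ CFU/ml, incubated 35 °C for 18 h. MIC was the lowest concentration giving complete growth inhibition.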

Staphylococcus [5] = assay: Antimicrobial activity against methicillin-susceptible coagulase-negative staphylococcus by agar dilution method; format: functional; method in brief: as §1
Escherichia coli = assay: Antimicrobial activity against Escherichia coli ATCC 25922; format: functional
Enterococcus [6] = assay: Antimicrobial activity against vancomycin-sensitive Enterococcus by agar dilution method; format: functional; method in brief: as §1
Staphylococcus aureus [7] = assay: Antimicrobial activity against methicillin-resistant Staphylococcus aureus by agar dilution method; format: functional; method in brief: as §1
Haemophilus influenzae = assay: Antimicrobial activity against Haemophilus influenzae; format: functional
Enterococcus [8] = assay: Antimicrobial activity against vancomycin-resistant Enterococcus by agar dilution method; format: functional; method in brief: as §1

**Q.** How did the MIC (Staphylococcus [1]) turn out when `O=C(c1ccncc1)N1CCN(c2ccc(N3C[C@H](Cn4ccnn4)OC3=O)cc2F)CC1` was run?
**A.** 0.5 µg/mL (≈ 1.11 µM)

**Q.** And the MIC (Moraxella catarrhalis)?
**A.** ≥ 8 µg/mL

**Q.** What about the MIC (Staphylococcus aureus [2]) of the same compound?
**A.** 1 µg/mL (≈ 2.22 µM)

**Q.** And the MIC (Staphylococcus aureus [3])?
**A.** 8 µg/mL

**Q.** What about the MIC (Staphylococcus aureus [4]) of the same compound?
**A.** 0.5 µg/mL (≈ 1.11 µM)

**Q.** And the MIC (Streptococcus pneumoniae)?
**A.** 1 µg/mL (≈ 2.22 µM)

**Q.** What about the MIC (Staphylococcus [5]) of the same compound?
**A.** 0.25 µg/mL (≈ 0.554 µM)

**Q.** And the MIC (Escherichia coli)?
**A.** ≥ 8 µg/mL

**Q.** What about the MIC (Enterococcus [6]) of the same compound?
**A.** 1 µg/mL (≈ 2.22 µM)

**Q.** What about the MIC (Staphylococcus aureus [7]) of the same compound?
**A.** 0.5 µg/mL (≈ 1.11 µM)

**Q.** And the MIC (Haemophilus influenzae)?
**A.** ≥ 8 µg/mL

**Q.** And the MIC (Enterococcus [8])?
**A.** 0.5 µg/mL (≈ 1.11 µM)

**Q.** Which results are given for `O=C1O[C@@H](Cn2ccnn2)CN1c1ccc(N2CCN(S(=O)(=O)c3ccccc3)CC2)c(F)c1`?
**A.** MIC (Staphylococcus [1]): 0.5 µg/mL (≈ 1.03 µM); MIC (Moraxella catarrhalis): ≥ 8 µg/mL; MIC (Staphylococcus aureus [2]): 2 µg/mL (≈ 4.11 µM); MIC (Staphylococcus aureus [3]): 8 µg/mL; MIC (Staphylococcus aureus [4]): 0.5 µg/mL (≈ 1.03 µM); MIC (Streptococcus pneumoniae): 1 µg/mL (≈ 2.06 µM); MIC (Staphylococcus [5]): 0.5 µg/mL (≈ 1.03 µM); MIC (Escherichia coli): ≥ 8 µg/mL; MIC (Enterococcus [6]): 2 µg/mL (≈ 4.11 µM); MIC (Staphylococcus aureus [7]): 0.5 µg/mL (≈ 1.03 µM); MIC (Haemophilus influenzae): ≥ 8 µg/mL; MIC (Enterococcus [8]): 0.5 µg/mL (≈ 1.03 µM)

**Q.** What does the source list for `O=C(/C=C/c1ccccc1)N1CCN(c2ccc(N3C[C@H](Cn4ccnn4)OC3=O)cc2F)CC1`?
**A.** MIC (Staphylococcus [1]): 0.25 µg/mL (≈ 0.525 µM); MIC (Moraxella catarrhalis): ≥ 8 µg/mL; MIC (Staphylococcus aureus [2]): 0.5 µg/mL (≈ 1.05 µM); MIC (Staphylococcus aureus [3]): > 8 µg/mL; MIC (Staphylococcus aureus [4]): 0.25 µg/mL (≈ 0.525 µM); MIC (Streptococcus pneumoniae): 1 µg/mL (≈ 2.1 µM); MIC (Staphylococcus [5]): 0.25 µg/mL (≈ 0.525 µM); MIC (Escherichia coli): ≥ 8 µg/mL; MIC (Enterococcus [6]): 0.5 µg/mL (≈ 1.05 µM); MIC (Staphylococcus aureus [7]): 0.25 µg/mL (≈ 0.525 µM); MIC (Haemophilus influenzae): ≥ 8 µg/mL; MIC (Enterococcus [8]): 0.25 µg/mL (≈ 0.525 µM)

**Q.** How did the MIC (Staphylococcus [1]) turn out when `O=C(c1ccc([N+](=O)[O-])cc1)N1CCN(c2ccc(N3C[C@H](Cn4ccnn4)OC3=O)cc2F)CC1` was run?
**A.** 1 µg/mL (≈ 2.02 µM)

**Q.** And the MIC (Moraxella catarrhalis)?
**A.** ≥ 8 µg/mL

**Q.** And the MIC (Staphylococcus aureus [2])?
**A.** 2 µg/mL (≈ 4.04 µM)

**Q.** What about the MIC (Staphylococcus aureus [3]) of the same compound?
**A.** 4 µg/mL

**Q.** What about the MIC (Staphylococcus aureus [4]) of the same compound?
**A.** 2 µg/mL (≈ 4.04 µM)

**Q.** What about the MIC (Streptococcus pneumoniae) of the same compound?
**A.** 1 µg/mL (≈ 2.02 µM)

**Q.** What about the MIC (Staphylococcus [5]) of the same compound?
**A.** 1 µg/mL (≈ 2.02 µM)

**Q.** And the MIC (Escherichia coli)?
**A.** ≥ 8 µg/mL

**Q.** And the MIC (Enterococcus [6])?
**A.** 2 µg/mL (≈ 4.04 µM)

**Q.** And the MIC (Staphylococcus aureus [7])?
**A.** 1 µg/mL (≈ 2.02 µM)

**Q.** What about the MIC (Haemophilus influenzae) of the same compound?
**A.** ≥ 8 µg/mL

**Q.** And the MIC (Enterococcus [8])?
**A.** 2 µg/mL (≈ 4.04 µM)

**Q.** Which results are given for `COc1ccc(C(=O)N2CCN(c3ccc(N4C[C@H](Cn5ccnn5)OC4=O)cc3F)CC2)cc1`?
**A.** MIC (Staphylococcus [1]): 1 µg/mL (≈ 2.08 µM); MIC (Moraxella catarrhalis): ≥ 8 µg/mL; MIC (Staphylococcus aureus [2]): 2 µg/mL (≈ 4.16 µM); MIC (Staphylococcus aureus [3]): 8 µg/mL; MIC (Staphylococcus aureus [4]): 1 µg/mL (≈ 2.08 µM); MIC (Streptococcus pneumoniae): 0.5 µg/mL (≈ 1.04 µM); MIC (Staphylococcus [5]): 0.5 µg/mL (≈ 1.04 µM); MIC (Escherichia coli): ≥ 8 µg/mL; MIC (Enterococcus [6]): 1 µg/mL (≈ 2.08 µM); MIC (Staphylococcus aureus [7]): 0.5 µg/mL (≈ 1.04 µM); MIC (Haemophilus influenzae): ≥ 8 µg/mL; MIC (Enterococcus [8]): 1 µg/mL (≈ 2.08 µM)

**Q.** Which MIC (Staphylococcus [1]) does the source give for `O=C(c1ccccc1[N+](=O)[O-])N1CCN(c2ccc(N3C[C@H](Cn4ccnn4)OC3=O)cc2F)CC1` here?
**A.** 1 µg/mL (≈ 2.02 µM)

**Q.** What about the MIC (Moraxella catarrhalis) of the same compound?
**A.** ≥ 8 µg/mL

**Q.** What about the MIC (Staphylococcus aureus [2]) of the same compound?
**A.** 2 µg/mL (≈ 4.04 µM)

**Q.** And the MIC (Staphylococcus aureus [3])?
**A.** 2 µg/mL

**Q.** And the MIC (Staphylococcus aureus [4])?
**A.** 1 µg/mL (≈ 2.02 µM)

**Q.** And the MIC (Streptococcus pneumoniae)?
**A.** 0.5 µg/mL (≈ 1.01 µM)

**Q.** And the MIC (Staphylococcus [5])?
**A.** 1 µg/mL (≈ 2.02 µM)

**Q.** What about the MIC (Escherichia coli) of the same compound?
**A.** ≥ 8 µg/mL

**Q.** And the MIC (Enterococcus [6])?
**A.** 2 µg/mL (≈ 4.04 µM)

**Q.** And the MIC (Staphylococcus aureus [7])?
**A.** 0.5 µg/mL (≈ 1.01 µM)

**Q.** And the MIC (Haemophilus influenzae)?
**A.** ≥ 8 µg/mL

**Q.** And the MIC (Enterococcus [8])?
**A.** 1 µg/mL (≈ 2.02 µM)

**Q.** What does the source list for `Cc1ccc(S(=O)(=O)N2CCN(c3ccc(N4C[C@H](Cn5ccnn5)OC4=O)cc3F)CC2)cc1`?
**A.** MIC (Moraxella catarrhalis): ≥ 8 µg/mL; MIC (Staphylococcus aureus [2]): > 8 µg/mL; MIC (Staphylococcus aureus [3]): > 8 µg/mL; MIC (Staphylococcus aureus [4]): > 8 µg/mL; MIC (Streptococcus pneumoniae): 2 µg/mL (≈ 4 µM); MIC (Staphylococcus [5]): > 8 µg/mL; MIC (Escherichia coli): ≥ 8 µg/mL; MIC (Enterococcus [6]): > 8 µg/mL; MIC (Haemophilus influenzae): ≥ 8 µg/mL

**Q.** Which MIC (Staphylococcus [1]) does the source give for `CN[C@H](CC(C)C)C(=O)N[C@H]1C(=O)N[C@@H](CC(N)=O)C(=O)N[C@H]2C(=O)N[C@H]3C(=O)N[C@H](C(=O)N[C@H](C(=O)O)c4cc(O)cc(O)c4-c4cc3ccc4O)[C@H](O)c3ccc(c(Cl)c3)Oc3cc2cc(c3O[C@@H]2O[C@H](CO)[C@@H](O)[C@H](O)[C@H]2O[C@H]2C[C@](C)(N)[C@H](O)[C@H](C)O2)Oc2ccc(cc2Cl)[C@H]1O` [VANCOMYCIN] here?
**A.** 1 µg/mL (≈ 0.69 µM)

**Q.** And the MIC (Moraxella catarrhalis)?
**A.** ≥ 8 µg/mL

**Q.** And the MIC (Streptococcus pneumoniae)?
**A.** 0.5 µg/mL (≈ 0.345 µM)

**Q.** And the MIC (Staphylococcus [5])?
**A.** 1 µg/mL (≈ 0.69 µM)

**Q.** And the MIC (Escherichia coli)?
**A.** ≥ 8 µg/mL

**Q.** And the MIC (Enterococcus [6])?
**A.** 0.25 µg/mL (≈ 0.173 µM)

**Q.** And the MIC (Haemophilus influenzae)?
**A.** ≥ 8 µg/mL

**Q.** And the MIC (Enterococcus [8])?
**A.** > 64 µg/mL

**Q.** Which results are given for `CC(=O)NC[C@H]1CN(c2ccc(N3CCOCC3)c(F)c2)C(=O)O1` [LINEZOLID]?
**A.** MIC (Staphylococcus [1]): 1 µg/mL (≈ 2.96 µM); MIC (Moraxella catarrhalis): ≥ 8 µg/mL; MIC (Staphylococcus aureus [4]): 1 µg/mL (≈ 2.96 µM); MIC (Staphylococcus [5]): 0.25 µg/mL (≈ 0.741 µM); MIC (Escherichia coli): ≥ 8 µg/mL; MIC (Enterococcus [6]): 0.5 µg/mL (≈ 1.48 µM); MIC (Staphylococcus aureus [7]): 0.5 µg/mL (≈ 1.48 µM); MIC (Haemophilus influenzae): ≥ 8 µg/mL; MIC (Enterococcus [8]): 2 µg/mL (≈ 5.93 µM)

**Q.** Which results are given for `Cc1cccc(S(=O)(=O)N2CCN(c3ccc(N4C[C@H](Cn5ccnn5)OC4=O)cc3F)CC2)c1`?
**A.** MIC (Staphylococcus [1]): 2 µg/mL (≈ 4 µM); MIC (Moraxella catarrhalis): ≥ 8 µg/mL; MIC (Staphylococcus aureus [2]): > 8 µg/mL; MIC (Staphylococcus aureus [3]): > 8 µg/mL; MIC (Staphylococcus aureus [4]): 4 µg/mL (≈ 7.99 µM); MIC (Streptococcus pneumoniae): 2 µg/mL (≈ 4 µM); MIC (Staphylococcus [5]): 2 µg/mL (≈ 4 µM); MIC (Escherichia coli): ≥ 8 µg/mL; MIC (Enterococcus [6]): > 8 µg/mL; MIC (Staphylococcus aureus [7]): 2 µg/mL (≈ 4 µM); MIC (Haemophilus influenzae): ≥ 8 µg/mL
